3 compounds from ChEMBL document CHEMBL1152552, “Death receptor 5 promoter-enhancing compounds isolated from Catimbium speciosum and their enhancement effect on TRAIL-induced apoptosis” (Bioorg Med Chem, 2009) can be followed below.

Test [1] has as its target Tumor necrosis factor receptor superfamily member 10B (Homo sapiens) (UniProt O14763). Description: Induction of DR5 receptor promotor activity in human DLD1 cells co-transfected with Sac1 at 43.9 uM after 24 hrs by luciferase assay. The settings on record: DLD-1. The class given is cell-based.
Test [2] shares this target. Briefly: Induction of DR5 receptor promotor activity in human DLD1 cells co-transfected with Sac1 at 39 uM after 24 hrs by luciferase assay. Format: cell-based. The settings on record: DLD-1.
For test [3], the system named is DLD-1. Briefly: Induction of DR5 gene expression in human DLD1 cells co-transfected with Sac1 cells at 18.5 uM after 24 hrs by RT-PCR analysis.
Test [4] concerns DLD-1. Briefly: Induction of apoptosis in TRAIL-resistant human DLD1 cells assessed as late apoptotic cells at 18.5 uM after 24 hrs using annexin-V-FITC/propidium iodide staining by flow cytometry in presence of TRAIL. Format: functional. On the technique in general: Flow cytometry measures light scatter and fluorescence of single cells or particles in a stream.
Test [5] deals with DLD-1. Description: Cytotoxicity against human DLD1 cells co-transfected with Sac1 after 24 hrs. The class given is functional, cell-based. The note with it: DLD-1, 24 h.
Test [6] concerns DLD-1. Description: Decrease in Bcl-xL mRNA expression in human DLD1 cells co-transfected with Sac1 cells at 9.3 uM after 24 hrs by RT-PCR analysis. Format: functional, cell-based.
Test [7] has as its system DLD-1. Description: Induction of apoptosis in TRAIL-resistant human DLD1 cells assessed as accumulation in sub-G1 phase at 18.5 uM after 24 hrs using annexin-V-FITC/propidium iodide staining by flow cytometry in presence of TRAIL/z-IETD-fmk caspase 8 inhibitor. Format: functional, cell-based. An outline of the steps: (§1)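 DLD1/TR cells incubated 24 h with 18.5 uM test agent and 100 ng/mL TRAIL, plus either caspase-8 inhibitor z-IETD-fmk at 25 uM or caspase-9 inhibitor z-LEHD-fmk at 20 uM. Ethanol-fixed, PI/RNase stained, sub-G1 fraction read by flow cytometry (at least 20,000 events). Run in triplicate.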

Test [8] has as its system DLD-1. Briefly: Induction of apoptosis in TRAIL-resistant human DLD1 cells assessed as accumulation in sub-G1 phase at 18.5 uM after 24 hrs using annexin-V-FITC/propidium iodide staining by flow cytometry in presence of TRAIL. The class given is functional.
For test [9], the system named is AGS. Description: Induction of apoptosis in TRAIL-resistant human AGS cells assessed as late apoptotic cells at 18.5 uM after 24 hrs using annexin-V-FITC/propidium iodide staining by flow cytometry in presence of TRAIL. The class given is functional.
Test [10] deals with DLD-1. Briefly: Decrease in procaspase 8 in TRAIL-resistant human DLD1 cells co-transfected with Sac1 cells at 18.5 uM by Western blot analysis in presence of TRAIL. Format: functional, cell-based. In a few lines: (§2)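 Lysates of DLD1/TR cells treated 24 h (procaspase-8 after combined TRAIL exposure). Equal protein resolved by SDS-PAGE: 15% for Bcl-xL, 12.5% for DR5, 10% for caspase-8. Transferred to PVDF and probed 1 h at room temperature with primary antibody, then HRP secondary 1 h. Chemiluminescent detection with β-actin as loading control.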
(In western blotting, separated proteins are transferred to a membrane and probed.)

Test [11] deals with DLD-1. Briefly: Induction of apoptosis in TRAIL-resistant human DLD1 cells assessed as accumulation in sub-G1 phase after 24 hrs using annexin-V-FITC/propidium iodide staining by flow cytometry. The class given is functional.
For test [12], the system named is DLD-1. Description: Induction of apoptosis in TRAIL-resistant human DLD1 cells assessed as accumulation in sub-G1 phase at 18.5 uM after 24 hrs using annexin-V-FITC/propidium iodide staining by flow cytometry in presence of TRAIL/caspase 9 inhibitor. Format: functional, cell-based. An outline of the steps:
as §1

Test [13] relates to AGS. Briefly: Induction of apoptosis in TRAIL-resistant human AGS cells assessed as early apoptotic cells at 18.5 uM after 24 hrs using annexin-V-FITC/propidium iodide staining by flow cytometry in presence of TRAIL. The class given is functional.
The test system of test [14] is DLD-1. Briefly: Induction of apoptosis in TRAIL-resistant human DLD1 cells assessed as accumulation in sub-G1 phase at 9.3 uM after 24 hrs using annexin-V-FITC/propidium iodide staining by flow cytometry in presence of TRAIL. The class given is functional.
The subject of test [15] is AGS. Description: Induction of apoptosis in TRAIL-resistant human AGS cells assessed as early apoptotic cells at 9.3 uM after 24 hrs using annexin-V-FITC/propidium iodide staining by flow cytometry in presence of TRAIL. The class given is functional.
Test [16] concerns DLD-1. Briefly: Activation of caspase 3 in TRAIL-resistant human DLD1 cells co-transfected with Sac1 cells by luminescent assay in presence of TRAIL. Format: functional, cell-based. An outline of the steps: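 Cells exposed 24 h to 4.6, 9.3 or 18.5 uM test agent and/or 100 ng/mL TRAIL, harvested and lysed. Lysate incubated with luminogenic z-DEVD-aminoluciferin substrate (Caspase-Glo 3/7) for 1 h at room temperature; luminescence read on a luminometer.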

Test [17] relates to DLD-1. Description: Decrease in Bcl-xL mRNA expression in human DLD1 cells co-transfected with Sac1 cells at 18.5 uM after 24 hrs by RT-PCR analysis. Format: functional, cell-based.
The target of test [18] is Tumor necrosis factor receptor superfamily member 10B (Homo sapiens) (UniProt O14763). Description: Induction of DR5 receptor promotor activity in human DLD1 cells co-transfected with Sac1 cells at 18.5 uM after 24 hrs by luciferase assay. Format: cell-based.
The subject of test [19] is DLD-1. Briefly: Induction of DR5 gene expression in human DLD1 cells co-transfected with Sac1 cells at 9.3 uM after 24 hrs by RT-PCR analysis. The class given is functional.
The test system of test [20] is DLD-1. Briefly: Induction of DR5 protein expression in human DLD1 cells co-transfected with Sac1 cells after 24 hrs by Western blot analysis. The class given is functional, cell-based. In a few lines: as §2
The test system of test [21] is AGS. Briefly: Induction of apoptosis in TRAIL-resistant human AGS cells assessed as late apoptotic cells at 9.3 uM after 24 hrs using annexin-V-FITC/propidium iodide staining by flow cytometry in presence of TRAIL. Format: functional.
Test [22] has as its system DLD-1. Description: Increase in CHOP mRNA expression in human DLD1 cells co-transfected with Sac1 cells. The class given is functional, cell-based.
The subject of test [23] is DLD-1. Briefly: Induction of apoptosis in TRAIL-resistant human DLD1 cells assessed as early apoptotic cells at 18.5 uM after 24 hrs using annexin-V-FITC/propidium iodide staining by flow cytometry in presence of TRAIL. The class given is functional.
For test [24], the system named is DLD-1. Briefly: Decrease in Bcl-xL protein expression in human DLD1 cells co-transfected with Sac1 cells after 24 hrs by Western blot analysis. The class given is functional, cell-based. In a few lines:
as §2

For test [25], the system named is DLD-1. Description: Induction of apoptosis in TRAIL-resistant human DLD1 cells assessed as early apoptotic cells at 9.3 uM after 24 hrs using annexin-V-FITC/propidium iodide staining by flow cytometry in presence of TRAIL. The class given is functional.
The subject of test [26] is DLD-1. Briefly: Induction of apoptosis in TRAIL-resistant human DLD1 cells assessed as late apoptotic cells at 9.3 uM after 24 hrs using annexin-V-FITC/propidium iodide staining by flow cytometry in presence of TRAIL. The class given is functional.
Test [27] deals with DLD-1. Briefly: Induction of DR4 gene expression in human DLD1 cells co-transfected with Sac1 cells after 24 hrs by RT-PCR analysis. Format: functional, cell-based.
The test system of test [28] is DLD-1. Briefly: Induction of apoptosis in TRAIL-resistant human DLD1 cells assessed as accumulation in sub-G1 phase at 18.5 uM after 24 hrs using annexin-V-FITC/propidium iodide staining by flow cytometry in presence of TRAIL/human recombinant DR5/Fc chimera protein. Format: functional, cell-based. An outline of the steps:
(§3)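 DLD1/TR cells incubated 24 h with 18.5 uM test agent and 100 ng/mL TRAIL, plus 2.5 ug/mL human recombinant DR5/Fc or DR4/Fc chimera. Ethanol-fixed, PI/RNase stained, sub-G1 fraction read by flow cytometry (at least 20,000 events). Run in triplicate.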

The subject of test [29] is DLD-1. Briefly: Induction of apoptosis in TRAIL-resistant human DLD1 cells assessed as accumulation in sub-G1 phase at 18.5 uM after 24 hrs using annexin-V-FITC/propidium iodide staining by flow cytometry in presence of TRAIL/human recombinant DR4/Fc chimera protein. The class given is functional, cell-based. In a few lines: as §3

Structures are written as SMILES. pIC50: −log10 of the molar value. Activity calls are given as the source filed them. No cut-off for these calls is given here.

Tumor necrosis factor receptor superfamily member 10B (Homo sapiens), sequence (O14763 whole entry): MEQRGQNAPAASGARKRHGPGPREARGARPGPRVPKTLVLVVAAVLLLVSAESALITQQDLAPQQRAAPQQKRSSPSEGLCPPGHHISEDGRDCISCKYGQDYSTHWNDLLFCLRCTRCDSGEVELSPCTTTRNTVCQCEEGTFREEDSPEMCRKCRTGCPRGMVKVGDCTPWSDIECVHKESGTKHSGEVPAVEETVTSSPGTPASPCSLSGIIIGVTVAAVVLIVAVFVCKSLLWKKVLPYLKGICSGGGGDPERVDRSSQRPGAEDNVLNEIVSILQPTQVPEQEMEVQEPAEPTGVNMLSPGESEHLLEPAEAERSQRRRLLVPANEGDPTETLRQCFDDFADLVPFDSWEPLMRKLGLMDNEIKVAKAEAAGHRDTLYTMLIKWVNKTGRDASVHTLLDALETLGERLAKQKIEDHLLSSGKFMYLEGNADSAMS

For `COc1cc(/C=C/c2ccccc2)oc(=O)c1`, the fold change (FC) in test [1] is 2.5.

`O=C1C[C@@H](c2ccccc2)Oc2cc(O)cc(O)c21` displayed a fold change (FC) in [2] of 2.5.

The pIC50 is the IC50 on a negative log10 scale, so that one unit is a factor of ten. A lower pIC50 goes with a high IC50. In the case of `COc1cc(O)cc(O)c1C(=O)/C=C/c1ccccc1` [CARDAMOMIN], the “fold change (FC)” value was 4.1 in the test on DLD-1 [3], 4.1 in test [18] and 2 with DLD-1 [19]. Moreover, the Activity with DLD-1 [4] is recorded as 20.5%; in the test on DLD-1 [8] it was 55.8%; in the test with AGS [9], 5%; in the test with DLD-1 [11] it was 15.5%; with AGS [13] it was 30.2%; with DLD-1 [14], 41.9%. In addition, the Activity in the test on AGS [15] is 15%; in the test on DLD-1 [16], “Dose-dependent effect”; in the test on DLD-1 [20], “Dose-dependent effect”; in the test with AGS [21] it was 3%; in the test with DLD-1 [22], “Dose-dependent effect”; with DLD-1 [23], 26.7%. In addition, the Activity result was “Dose-dependent effect” with DLD-1 [24], 14.1% in the test with DLD-1 [25], 14.3% in the test on DLD-1 [26] and “Dose-dependent effect” in the test on DLD-1 [27]. The compound also showed a negative-log IC50 (pIC50) with DLD-1 [5] of 4.38. Also, the result in the test with DLD-1 [6], with DLD-1 [10], with DLD-1 [17] and in the test on DLD-1 [28] was Active. The outcome in the test on DLD-1 [7], in the test on DLD-1 [12] and with DLD-1 [29] was inactive.
